# Results as given in ChEMBL document CHEMBL1158835, “Hirsutane sesquiterpenes from the fungus Lentinus connatus BCC 8996” (J Nat Prod, 2005).
# Key:
# [1] = test system: Vero; test: Cytotoxicity against african green monkey Vero cells by SRB assay; assay type: cell-based; settings: Chlorocebus sabaeus
# Summary of the method: (§1)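 Colorimetric (Skehan) cytotoxicity assay on KB human epidermoid carcinoma, BC human breast cancer, NCI-H187 human small cell lung cancer, and Vero African green monkey kidney […] cells. Ellipticine served as the reference substance. Activity is expressed as IC50.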
# [2] = test system: KB; test: Cytotoxicity against human KB cells by SRB assay; assay type: functional, cell-based; summary of the method: as §1
# [3] = Cytotoxicity against human BC cells by SRB assay; assay type: functional, cell-based; summary of the method: as §1
# [4] = test system: Plasmodium falciparum; test: Antimalarial activity against multidrug-resistant Plasmodium falciparum K1 after 42 hrs by [3H]hypoxanthine uptake; assay type: functional, organism-based
# Summary of the method: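 Microculture radioisotope method following Desjardins; growth of multidrug-resistant K1 parasites read as in vitro [3H]-hypoxanthine uptake. IC50 = concentration giving 50% reduction in parasite growth. Dihydroartemisinin run as standard.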
# [5] = test system: NCI-H187; test: Cytotoxicity against human NCI-H187 cells by SRB assay; assay type: functional, cell-based; summary of the method: as §1
Structure (SMILES),IC50 [1] [µg/mL],IC50 [2] [µg/mL],IC50 [3] [µg/mL],IC50 [4] [µg/mL],IC50 [5] [µg/mL]
C=C1C(=O)[C@H]2O[C@]23C[C@H]2CC(C)(C)[C@H](O)[C@H]2[C@]13C [HYPNOPHILIN],> 50,> 20,> 20,> 20,> 20
Cc1c2ccncc2c(C)c2c1[nH]c1ccccc12 [ELLIPTECINE],,0.21,0.27,,0.32
CC1=C(O)C(=O)[C@]2(O)C[C@H]3CC(C)(C)[C@H](O)[C@H]3[C@]12C [CONNATUSIN A],> 50,> 20,> 20,> 20,> 20
COc1ccc2c(c1)C(=O)CC(C)(C)O2,> 50,> 20,> 20,> 20,> 20
CC(C)=C[C@@H](O)C1=CC(=O)[C@@H]2O[C@@H]2C1=O [PANEPOXYDIONE],0.2,0.8,0.8,2.1,0.22
C=C1[C@@H](O)[C@H]2O[C@]23C[C@H]2CC(C)(C)[C@H](O)[C@H]2[C@]13C [HYPNOPHILIN 1],1.1,> 20,> 20,3.1,0.67
CC1(C)C[C@@H]2CC3=CC(=O)[C@@](O)(CO)[C@@]3(C)[C@@H]2[C@H]1O [CONNATUSIN B],> 50,> 20,> 20,> 20,> 20
CC(C)=C[C@H](O)C1=C[C@@H](O)[C@@H]2O[C@@H]2C1=O [PANEPOXYDONE],0.9,1.9,2.9,3.4,0.66
C[C@H]1[C@@H](O)O[C@@H]2O[C@@]3(C)CC[C@H]4[C@H](C)CC[C@@H]1[C@@]24OO3 [ARTENIMOL],,,,0.0018,
